# What was measured:
# [1] = biological target: Histamine H3 receptor (Cavia porcellus) (UniProt Q9JI35); experiment: Antagonist activity against histamine H3 receptor in guinea pig ileum; format: functional, tissue-based
# In short: (§1)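 Isolated guinea pig ileum segments, electrically evoked twitches; H3 antagonism from concentration-dependent inhibition of twitches by (R)-α-methylhistamine in presence of antagonist; agonist activity from concentration–response curves of the test compound in place of (R)-α-methylhistamine; each experiment at least in triplicate.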
# [2] = biological target: Histamine H2 receptor (Cavia porcellus) (UniProt P47747); experiment: Antagonist activity against histamine H2 receptor in guinea pig atrium; format: functional, tissue-based; details: Cardiac atrium
# Sequence of Histamine H2 receptor (Cavia porcellus) (P47747 whole entry): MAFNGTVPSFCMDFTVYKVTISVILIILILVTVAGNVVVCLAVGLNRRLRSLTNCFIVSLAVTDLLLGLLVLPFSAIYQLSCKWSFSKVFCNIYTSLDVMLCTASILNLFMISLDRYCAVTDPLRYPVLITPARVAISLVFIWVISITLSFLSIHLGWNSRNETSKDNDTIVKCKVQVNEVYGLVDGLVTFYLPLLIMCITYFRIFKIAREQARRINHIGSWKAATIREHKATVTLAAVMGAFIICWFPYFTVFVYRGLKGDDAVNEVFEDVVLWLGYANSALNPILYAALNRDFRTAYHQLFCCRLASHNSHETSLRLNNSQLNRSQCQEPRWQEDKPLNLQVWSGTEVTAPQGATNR
# In short: (§2)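 Isolated guinea pig tissues: H1 activity on ileum, H2 activity on spontaneously beating right atrium, by standard functional methods; each test at least in triplicate; exact type of interaction not determined in every case.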
# Histamine H3 receptor [3] = biological target: T1, Histamine H3 receptor (Rattus norvegicus, UniProt Q9QYN8); experiment: Antagonist activity against histamine H3 receptor on synaptosomes of rat cerebral cortex; format: functional, subcellular, Brain
# T1 sequence (Q9QYN8 whole entry): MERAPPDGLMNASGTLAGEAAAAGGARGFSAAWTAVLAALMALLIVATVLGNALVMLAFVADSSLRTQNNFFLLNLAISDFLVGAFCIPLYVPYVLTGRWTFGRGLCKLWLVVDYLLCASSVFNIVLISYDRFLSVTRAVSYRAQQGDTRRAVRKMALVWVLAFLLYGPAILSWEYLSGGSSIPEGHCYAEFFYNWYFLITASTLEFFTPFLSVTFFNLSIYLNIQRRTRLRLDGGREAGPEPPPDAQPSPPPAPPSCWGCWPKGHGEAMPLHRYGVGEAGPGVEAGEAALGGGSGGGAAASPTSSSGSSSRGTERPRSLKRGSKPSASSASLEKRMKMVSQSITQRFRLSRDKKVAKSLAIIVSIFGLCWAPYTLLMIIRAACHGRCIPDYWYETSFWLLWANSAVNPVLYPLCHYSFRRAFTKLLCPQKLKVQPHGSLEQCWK
# In short: (§3)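 Rat cerebral cortex synaptosomes; K+-evoked depolarization-induced [3H]histamine release measured for H3 agonist and antagonist activity; intrinsic activity derived from this preparation; at least triplicate.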
# Histamine H3 receptor [4] = biological target: T1, Histamine H3 receptor; experiment: (§4) In vitro binding affinity against histamine H3 receptor from synaptosomes of rat cerebral cortex; format: subcellular, Brain
# [5] = biological target: Histamine H3 receptor (Cavia porcellus) (UniProt Q9JI35); experiment: Binding affinity for guinea pig ileum histamine H3 receptor; format: tissue-based; in short: as §1
# [6] = biological target: Histamine H1 receptor (Cavia porcellus) (UniProt P31389); experiment: Antagonist activity against histamine H1 receptor in guinea pig ileum; format: functional, tissue-based; in short: as §2
# Sequence of Histamine H1 receptor (Cavia porcellus) (P31389 whole entry): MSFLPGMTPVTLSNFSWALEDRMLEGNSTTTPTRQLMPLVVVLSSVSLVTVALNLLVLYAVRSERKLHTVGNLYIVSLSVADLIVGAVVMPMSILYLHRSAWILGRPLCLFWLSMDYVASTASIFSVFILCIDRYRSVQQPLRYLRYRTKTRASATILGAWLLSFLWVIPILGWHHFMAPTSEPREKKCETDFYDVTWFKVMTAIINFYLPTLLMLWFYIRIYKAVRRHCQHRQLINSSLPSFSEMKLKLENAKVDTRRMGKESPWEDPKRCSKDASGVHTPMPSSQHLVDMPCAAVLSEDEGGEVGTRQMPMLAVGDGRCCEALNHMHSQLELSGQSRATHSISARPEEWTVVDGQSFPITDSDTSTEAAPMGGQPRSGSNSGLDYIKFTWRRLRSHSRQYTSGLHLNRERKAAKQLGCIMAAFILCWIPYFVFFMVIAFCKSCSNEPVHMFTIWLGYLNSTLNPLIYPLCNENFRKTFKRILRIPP
# [7] = biological target: Histamine H3 receptor (Mus musculus) (UniProt P58406); experiment: In vivo agonistic activity against histamine H3 receptor in mice after peroral administration; format: functional, organism-based
# Sequence of Histamine H3 receptor (Mus musculus) (P58406 whole entry): as the sequence (Q9QYN8 whole entry) above, with T15A, A286T, A290G, R387H, I389V counted along it
# In short: (§5)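 Swiss mice dosed orally with compounds as a methylcellulose suspension; brain histamine turnover assessed from increased (antagonist) or decreased (agonist) cerebral cortex N-methylhistamine level; intrinsic activity from modulation of this metabolite level; at least in triplicate.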
# [8] = biological target: Histamine H3 receptor (Mus musculus) (UniProt P58406); experiment: In vivo intrinsic activity against histamine H3 receptor in mice after peroral administration; format: organism-based; in short: as §5
# Histamine H3 receptor [9] = biological target: T1, Histamine H3 receptor; experiment: as §4; format: subcellular, Brain; in short: as §3; remark: listed apart in the source
# Histamine H3 receptor [10] = biological target: T1, Histamine H3 receptor; experiment: In vitro intrinsic activity against histamine H3 receptor from synaptosomes of rat cerebral cortex; format: subcellular, Brain; in short: as §3
# Sequence of Histamine H3 receptor (Cavia porcellus) (Q9JI35 whole entry): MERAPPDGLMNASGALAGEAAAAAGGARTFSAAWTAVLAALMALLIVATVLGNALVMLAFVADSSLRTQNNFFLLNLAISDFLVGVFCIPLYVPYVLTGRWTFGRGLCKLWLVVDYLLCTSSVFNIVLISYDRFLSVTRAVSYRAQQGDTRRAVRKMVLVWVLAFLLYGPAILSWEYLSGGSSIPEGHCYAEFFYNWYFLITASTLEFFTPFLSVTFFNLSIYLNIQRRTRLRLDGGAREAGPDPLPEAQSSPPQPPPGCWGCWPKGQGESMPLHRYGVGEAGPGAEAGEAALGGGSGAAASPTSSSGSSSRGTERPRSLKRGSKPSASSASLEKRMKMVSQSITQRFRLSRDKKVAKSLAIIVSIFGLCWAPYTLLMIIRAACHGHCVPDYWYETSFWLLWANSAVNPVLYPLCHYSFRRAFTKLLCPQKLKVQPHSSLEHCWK
Compound,pkB [1],pkB [2],Ki (Histamine H3 receptor [3]),Ki (Histamine H3 receptor [4]),Kb [5],pkB [6],ED50 [7],Intrinsic activity [8],EC50 (Histamine H3 receptor [9]),Intrinsic activity (Histamine H3 receptor [10])
CC(C)(C)CC(C)(C)NC(=O)OCCCc1c[nH]cn1,7.58,4.3,41.7 nM,42 nM,28 nM,6,–,–,–,–
CC(C)CCOCCCc1c[nH]cn1,7.03,3.5,14.1 nM,14 nM,93 nM,4.5,0.51 mg/kg,1,128 nM,0.22
CC(C)(C)CCNC(=O)OCCCc1c[nH]cn1.O=CC(=O)/C(O)=C/O,7.53,4.3,–,–,30 nM,4.2,–,–,–,–
CC(C)NC(=O)OCCCc1c[nH]cn1.O=CC(=O)/C(O)=C/O,7.04,< 4.3,81.3 nM,82 nM,91 nM,< 4,15 mg/kg,–,–,–
CC(C)(C)CCOCCCc1c[nH]cn1,7.38,< 4,10 nM,10 nM,42 nM,4.5,0.29 mg/kg,1,45 nM,0.55
N=C(N)SCCc1c[nH]cn1,–,–,–,–,6.6 nM,–,1 mg/kg,1,–,–
CC(C)CCCOCCCc1c[nH]cn1,7.89,4.6,9.33 nM,9.4 nM,13 nM,5,0.15 mg/kg,0.6,–,0.25
CCC(C)(C)NC(=O)OCCCc1c[nH]cn1,7.34,3.5,–,–,46 nM,4.8,0.2 mg/kg,0.4,–,–
CC(C)(C)CNC(=O)OCCCc1c[nH]cn1.O.O=C(O)C(=O)O,7.4,3.2,22.9 nM,23 nM,40 nM,3.5,0.48 mg/kg,0.7,–,0.15
CC(C)COCCCc1c[nH]cn1,6.64,–,138 nM,139 nM,228 nM,–,–,–,–,–
CC(C)CNC(=O)OCCCc1c[nH]cn1,7.39,< 4,–,–,41 nM,< 4.5,> 10 mg/kg,–,–,–
CC(C)(C)NC(=O)OCCCc1c[nH]cn1.O=CC(=O)/C(O)=C/O,7.22,< 4,–,–,60 nM,< 4,0.9 mg/kg,0.7,–,–
